# Out of some 320,000 compounds screened, about 200 (0.062%) were called active.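 The calls were made as follows: active = activation above that plate's cutoff, the mean activation of tested compounds plus 3 SD (cut at about 6.6% in these data, passing the limit was not always enough); inactive = the rest.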 For the sample, actives were picked, then their nearest neighbours and some compounds at random.
# Molecular target: Oxytocin receptor (Homo sapiens) (UniProt P30559)
# Assay: enhancers of oxytocin-evoked OXTR calcium signal – fluorescence, CHO-OTR cells, Fluo-8 calcium, primary screen (AID 2445);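 also: 100% uses oxytocin at 75 nM as the full agonist control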
# Details: Fluo-8 calcium fluorescence, potentiator mode, at 3 µM, hits give high values, 0% = oxytocin EC15, 100% = EC100
# Method in brief: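 test system = CHO-OTR cells, human receptor | compound = single-point 3.0 µM | schedule = 6 min compound pre-incubation at room temperature, 100 s kinetic read | signal = Fluo-8 no-wash calcium dye fluorescence, excitation 470-495 nm, emission 515-575 nm | repeats = single well per compound, singlicate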
# Chain of Oxytocin receptor (Homo sapiens) (P30559 whole entry, looked up): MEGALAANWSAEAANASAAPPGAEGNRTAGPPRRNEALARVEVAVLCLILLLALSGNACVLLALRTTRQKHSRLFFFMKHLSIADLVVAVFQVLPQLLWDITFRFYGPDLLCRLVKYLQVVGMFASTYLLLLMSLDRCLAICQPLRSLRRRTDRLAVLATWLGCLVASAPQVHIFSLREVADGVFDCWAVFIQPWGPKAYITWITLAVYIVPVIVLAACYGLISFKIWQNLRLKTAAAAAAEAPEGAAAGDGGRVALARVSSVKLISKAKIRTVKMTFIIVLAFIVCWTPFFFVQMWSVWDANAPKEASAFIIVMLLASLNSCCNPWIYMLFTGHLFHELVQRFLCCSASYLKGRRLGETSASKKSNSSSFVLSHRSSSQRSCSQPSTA
row,Compound,activation
1,COc1ccc(OCC(=O)Nc2nnc(-c3ccco3)s2)cc1,-4.78% (inactive)
2,CCOC(=O)[C@H]1[C@H]2COc3cc(OC)ccc3[C@@H]2N2C(=O)N(c3ccc(Br)cc3)C(=O)[C@@]12C,-10.7% (inactive)
3,COc1cc(NC(=O)COC(=O)c2ccc([N+](=O)[O-])s2)cc(OC)c1OC,-5.07% (inactive)
4,COC(=O)C1CCN(C(=O)COC(=O)c2cc(S(=O)(=O)N3CCOCC3)ccc2C)CC1,-5.03% (inactive)
5,COc1ccc(NC(=O)CC(NC(C)c2ccccc2)C(=O)O)cc1 (configuration not stated),1.93% (inactive)
6,Cc1cc(C(=O)OCC(=O)Nc2ccccc2Cl)c(C)o1,1.55% (inactive)
7,COc1cccc(N2CCN(c3ccc4nnc(CCC(=O)N5CCN(C)CC5)n4n3)CC2)c1,-0.01% (inactive)
8,Cc1ccc(S(=O)(=O)N(C)c2ccc(OCC(=O)OCc3ccc(C#N)cc3)cc2)cc1,-6.02% (inactive)
9,COCCN(C(=S)Nc1cccc(Cl)c1C)C(C)c1ccco1 (configuration not stated),2.23% (inactive)
10,C=CCOC(=O)C1=C[C@@H](c2ccc3c(c2)OCO3)C[C@@H](OCCCCO)O1,-0.78% (inactive)
11,C[C@H](NC(=O)c1nc[nH]c1C(=O)N[C@@H](C)C(=O)OC(C)(C)C)C(=O)OC(C)(C)C,-3.66% (inactive)
12,CC(C)N(Cc1ccccc1)C(=O)COC(=O)c1cnccn1,-12.7% (inactive)
13,Cc1noc(C)c1NC(=O)Nc1ccc2c(c1)C(=O)N([C@H](C)CO)C[C@H](C)[C@@H](CN(C)C(=O)Nc1ccccc1)O2,-1.66% (inactive)
14,CSc1nnnn1-c1c(C)cc(C)cc1C,-1.91% (inactive)
15,[O-][n+]1ccc(OCc2ccccc2)cc1,-0.76% (inactive)
16,O=C(COc1ncnc2c(Cl)cc(Cl)cc12)N1CCN(S(=O)(=O)c2ccccc2)CC1,-0.15% (inactive)
17,COc1cc2c(cc1OC)C(=O)NCC(C)(C)O2,0.49% (inactive)
18,Cc1ccc2c(c1)C(O)(CC(=O)c1cccc(-n3cccc3)c1)C(=O)N2 (configuration not stated),-5.12% (inactive)
19,C=CCNC(=O)c1ccc2c3n(nc2c1)-c1ccc(C)cc1CO3,-15.6% (inactive)
20,O=C(NC1CCCCCCC1)c1cccs1,-9.53% (inactive)
21,Cc1cccc(NC(=O)Cn2c(=O)n(Cc3ccccc3)c(=O)c3c(C)c(C)sc32)c1,-5.82% (inactive)
22,Cc1c(Cl)cccc1NC(=O)[C@@]1(CC(=O)O)CC(/C=C/c2ccccc2)=NO1,-10.7% (inactive)
23,O=C(NCCc1ccccn1)c1cc(C(=O)C2CCCCC2)c[nH]1,-8.37% (inactive)

row,Compound,activation
1,CC(CNC(=O)c1ccc(N)cc1)NC(=O)c1ccc(N)cc1 (configuration not stated),-7.37% (inactive)
2,Cn1c(=O)c2sccc2n(Cc2ccc(Br)cc2)c1=O,-7.63% (inactive)
3,COC(=O)CSc1snnc1-c1ccc(Cl)c(Cl)c1,-15.7% (inactive)
4,O=C(COC(=O)c1cc(=O)[nH]c2ccccc12)Nc1nc(-c2cccc(Br)c2)cs1,2.69% (inactive)
5,COc1ccc(Br)c2c1C(=O)CC2,-5.51% (inactive)
6,CCOc1ccccc1Nc1nnc(SCC(=O)NCC2CCCO2)s1 (configuration not stated),0.07% (inactive)
7,Cc1c(C)c2c(OCC(=O)N[C@@H](C(=O)O)c3ccccc3)cc3c(c2oc1=O)CCC(C)(C)O3,0.86% (inactive)
8,CC(=O)N/C(=N/c1nc(C)cc(C)n1)Nc1ccc(F)cc1F,2.96% (inactive)
9,COc1cc(OC)c(C(=O)OC(C)C(=O)Nc2cc(C(F)(F)F)ccc2Cl)cc1OC (configuration not stated),-8.37% (inactive)
10,O=S(=O)(NCCOc1cccc2cccnc12)c1ccc(F)cc1,-8.04% (inactive)
11,CC(C)=CCc1c(O)c(CC=C(C)C)c2occ(-c3ccc(O)cc3)c(=O)c2c1O,-5.45% (inactive)
12,Cc1cccc(N=C2SC(C)CN2C(=O)CN2C(=O)NC3(CCCC3)C2=O)c1 (configuration not stated),-10% (inactive)
13,Cc1ccc(S(=O)(=O)NCC2CCC(C(=O)N3CCOCC3)CC2)cc1 (configuration not stated),-11.8% (inactive)
14,Cc1ccc(NC(=O)COc2coc(CN3CCc4ccccc4C3)cc2=O)cc1Cl,-8.11% (inactive)
15,Cc1cccn2c(=O)nc(SCC(=O)NCc3ccccc3Cl)nc12,-9.43% (inactive)
16,CCCc1cc(=O)oc2cc(OCC(=O)Nc3ccc(CN4CCOCC4)cc3)c(Cl)cc12,2.03% (inactive)
17,CC1CCC(NS(=O)(=O)c2ccc3c(c2)CC(=O)N3)CC1 (configuration not stated),-7.03% (inactive)
18,O=C(Nc1ccc(F)cc1F)N1CCCN(CCOc2ccccc2)CC1,-5.95% (inactive)
19,CCCCNc1c(-c2ccc(OC)c(Sc3ccc(OC)cc3)c2)nc2ccc(Cl)cn12,13.1% (active)
20,NC1=NN(c2cccc(C(=O)O)c2)C(=O)C1,-3.83% (inactive)
21,Cc1ccc(S(=O)(=O)NC2(C(F)(F)F)NC(=O)N(CCc3ccccc3)C2=O)cc1 (configuration not stated),-18.6% (inactive)
22,CCCCn1c(N)c(N(CC(C)C)C(=O)CSc2ccc([N+](=O)[O-])cc2)c(=O)[nH]c1=O,1.02% (inactive)
23,Cc1cc(C)cc(NC(=O)CSc2ccccc2)c1,12.9% (active)

row,Compound,activation
1,N#Cc1c(NC(=O)C2CCCO2)sc2c1CCCCC2 (configuration not stated),-9.34% (inactive)
2,Cc1ccc(CNC(=O)C2CCCN2S(=O)(=O)c2ccc3c(c2)C(C)(C)C(=O)N3C)cc1 (configuration not stated),-1.94% (inactive)
3,CN(Cc1ccccc1Cl)C(=O)C1CCC(=O)N(CCc2cccc(F)c2)C1 (configuration not stated),5.76% (inactive)
4,O=C(Oc1ccc(-c2nnco2)cc1)c1ccc(F)c(S(=O)(=O)N2CCOCC2)c1,-5.86% (inactive)
5,COc1ccc(Cl)cc1NC(=O)CN(C)C(=O)CCCc1c[nH]c2ccccc12,-8.97% (inactive)
6,OC(COc1ccc(F)cc1Cl)CN1CCc2ccccc2C1 (configuration not stated),-6.27% (inactive)
7,c1ccc(-c2cn3c(n2)CCc2ccc4cccnc4c2-3)cc1,0.09% (inactive)
8,NC(=O)C1CC(=O)N(c2ccc(OCC(=O)NCc3ccccc3)cc2)C1 (configuration not stated),2.9% (inactive)
9,CSc1ncccc1C(=O)OCc1ccc(Br)cc1,-14.7% (inactive)
10,COc1ccc2c(c1)CC[C@@H]1[C@@H]2CC[C@]2(C)C(=O)CC[C@@H]12,-6.25% (inactive)
11,CN1CCN(c2ccc(CNS(=O)(=O)c3cccc(F)c3)cc2)CC1,-0.68% (inactive)
12,CC(C)Cn1c(CN(Cc2ccccc2)Cc2ccccc2)nc2c1c(=O)n(C)c(=O)n2C,-4.31% (inactive)
13,COc1ccc(NC(=O)CCNS(=O)(=O)c2ccc3c(c2)c(=O)n(C)c(=O)n3C)cc1OC,-4.46% (inactive)
14,O=C(COC(=O)Cn1cnc2ccccc21)Nc1cccc2c1C(=O)c1ccccc1C2=O,-2.58% (inactive)
15,O=C1CC(c2c(F)cccc2Cl)C(n2cncn2)C(O)=C1C1NCCc2ccccc21 (configuration not stated),2.91% (inactive)
16,O=C(NC(=S)Nc1ccccc1N1CCCCC1)c1ccc(F)cc1,25.2% (active)
17,COc1ccc(C[C@H]2CN3C(=NC[C@H]3C)N2CCNC(=O)CCC2CCCCC2)cc1,3.05% (inactive)
18,Cc1ccsc1CNn1cnnc1SCc1ccccc1F,-4.45% (inactive)
19,CC1CN(CC(=O)NC(C)c2ccccc2)CC(C)O1 (configuration not stated),-2.73% (inactive)
20,CC(C)N1C(=S)SC(C)(C)C1n1oc(=O)n(-c2ccc(Cl)c(Cl)c2)c1=O (configuration not stated),-15.1% (inactive)
21,CC1(C)CC(=O)C=C(c2ccc3ncccc3c2)C1,-1.73% (inactive)
22,CNc1nnc(-c2ccco2)s1,11.7% (active)
23,CCOc1ccccc1NC(=O)CCc1nnc2ccc(NCc3ccco3)nn12,0.12% (inactive)

row,Compound,activation
1,CCOc1cc(C2/C(=C(/O)c3ccc(S(=O)(=O)N4CCCCC4)cc3)C(=O)C(=O)N2CCOC)ccc1O (configuration not stated),-8.45% (inactive)
2,CCCCCCSc1ccc(-c2nc3ccc(Cl)cn3c2NCc2ccccc2)cc1,-4.96% (inactive)
3,O=C(OCCN1C(=O)c2ccccc2C1=O)[C@@H]1CC(O)CN1S(=O)(=O)c1ccccc1[N+](=O)[O-] (some centres not stated),-5.05% (inactive)
4,Cc1ccccc1CCN(CC(=O)NC1CCCCC1)C(=O)c1csnn1,-12.1% (inactive)
5,Cc1ccc2nc(NC(=O)C3CSC4(C)CCC(=O)N34)sc2c1 (configuration not stated),-1.9% (inactive)
6,Cc1c(CN2CCC(CO)(CCOc3ccccc3)CC2)[nH]c2ccc(Cl)cc12,-15% (inactive)
7,Cc1ccc(CNC(=O)CCN2C(=O)[C@@H]3Cc4ccccc4CN3C2=O)cc1,-7.86% (inactive)
8,CCC(C)N(C(=O)COC(=O)C1C(C(=O)OC)=C(C)NC(C)=C1C(=O)OC)C1CCS(=O)(=O)C1 (configuration not stated),-7.92% (inactive)
9,CC(C)CCn1c(CN(C)Cc2ccccc2)nc2c1c(=O)n(C)c(=O)n2C,-2.79% (inactive)
10,c1ccc2c(-c3nn4nnnc4c4ccccc34)cccc2c1,-11% (inactive)
11,Cc1ccccc1-c1cc(C(=O)NCc2cccs2)n(CC2CC(c3cccnc3)=NO2)n1 (configuration not stated),-4.56% (inactive)
12,Cc1nc(-c2ccc(F)cc2)c(CC(=O)N2CCN(S(=O)(=O)c3ccc(F)cc3)CC2)s1,-7.74% (inactive)
13,COC(=O)C1=C[C@@H](C(=O)OC)[C@@H]2C3=C(C(=O)[C@]2(C)NC(=O)c2ccccc2)[C@H](C)n2c(=O)n(C)c(=O)n2[C@@H]3C1,-11.9% (inactive)
14,CCOC(=O)N1CCN(Cc2oc(CO)cc(=O)c2O)CC1,-9.68% (inactive)
15,Cc1noc(/C=C/c2ccco2)c1S(=O)(=O)N1CCC(C(=O)Nc2ccc(Cl)cn2)CC1,-2.32% (inactive)
16,Cc1ccc(OCc2nnc(SC3CCc4ccccc4C3=O)n2C)cc1 (configuration not stated),-7.17% (inactive)
17,CCS(=O)(=O)c1ccc2c(c1)N(S(=O)(=O)c1ccccc1)CC(C(=O)O)O2 (configuration not stated),-11.9% (inactive)
18,CCCOc1ccccc1C1CC(=O)Nc2cc3c(cc21)OCO3 (configuration not stated),-15.5% (inactive)
19,COc1ccc(N(C(=O)c2snc(C(N)=O)c2N)C(C(=O)NC2CCCC2)c2ccc(C)o2)c(OC)c1 (configuration not stated),-3.04% (inactive)
20,Nc1ccc(SCCN2C(=O)c3ccccc3C2=O)cc1,-2.44% (inactive)
21,CS(=O)(=O)N(Cc1nc2sc3c(c2c(=O)[nH]1)CCCC3)C1CCCCC1,-9.15% (inactive)
22,O=C(COc1cc(Cl)c(Cl)cc1Cl)NC(=O)NC1CCCC1,2.91% (inactive)
23,CCOC(=O)C1=C(N)N2C(=O)C(C)SC2=C(C(=O)OCC)C1c1cc(OC)c(OC)c(OC)c1 (configuration not stated),3.06% (inactive)

# Reference: PubChem BioAssay AID2445 (The Scripps Research Institute Molecular Screening Center, 2010)
